The text below walks through data of ChEMBL document CHEMBL1137643, “In vitro and in vivo activities of novel fluoroquinolones alone and in combination with clarithromycin against clinically isolated Mycobacterium avium complex strains in Japan” (2007).

Molecules are shown by their SMILES. Converted amounts (≈) assume the structure as drawn.

As a reminder, the MIC is the least concentration at which growth counts as inhibited. Read a high MIC as weaker potency. By MIC90 is commonly meant the lowest concentration that inhibits either 90% of growth or 90% of the strains tested, depending on the study. Low values mean greater potency, high ones weaker potency.

Common to all, as to format: functional
Test [1] relates to Mycobacterium avium complex sp. Nature of the test: Antimycobacterial activity against Mycobacterium avium complex N018 after 14 days by broth microdilution method. To be noted: N018, 336 h. In short, it runs like this: (§1)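 Broth microdilution in Middlebrook 7H9 (OADC, Tween 80, glycerol); twofold dilutions giving final 0.125–128 μg/ml; inoculum 1.0 × 10^5 CFU/well; 14 days at 37°C. MIC = lowest concentration completely inhibiting growth. Triplicate tests. Inocula from 7H10 agar colonies (21 days) subcultured in 7H9 for 7 days at 37°C, stored at −80°C.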
In general terms: Broth dilution looks for growth in wells or tubes with falling amounts of substance.

Test [2] relates to Mycobacterium intracellulare. Briefly: Antimycobacterial activity against Mycobacterium intracellular JATA52-01 after 14 days by broth microdilution method. The conditions noted are these: JATA52-01, 336 h. The essentials: as §1
Test [3] concerns Mycobacterium intracellulare. Briefly: Antimycobacterial activity against Mycobacterium intracellular JATA52-01 infected C57BL/6J mouse assessed as liver bacterial count at 200 mg/kg/day dosed through gavage route administered for 28 days post bacterial challenge measured 2 days after last dose. The essentials: (§2)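 Mice given 1.0 × 10^7 to 3.0 × 10^7 CFU in 100 μl via tail vein; daily gavage dosing began day 21 for 28 days; distilled-water controls. Sacrifice 48 h after last dose. Organ portions homogenized in 1 ml saline, diluted in 7H9, plated on 7H10; log10 CFU/organ, mean ± SEM, 5 mice/group. Experiment run twice; ANOVA with Fisher's PLSD.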

Test [4] relates to Mycobacterium avium. Nature of the test: Antimycobacterial activity against Mycobacterium avium JATA51-01 infected C57BL/6J mouse assessed as lung bacterial count at 200 mg/kg/day dosed through gavage route administered for 28 days post bacterial challenge measured 2 days after last dose. In short, it runs like this: (§3)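 Mice infected via tail vein with 1.0 × 10^7 to 3.0 × 10^7 CFU in 100 μl saline; daily oral gavage started day 21, for 28 days; distilled-water controls; sacrificed 48 h after last dose; lungs, liver, spleen homogenized in saline, serially diluted in 7H9, plated on 7H10 agar; log10 CFU/organ, mean ± SEM, 5 mice/group; ANOVA with Fisher's PLSD; experiment done twice.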

Test [5] relates to Mycobacterium avium complex sp. Briefly: Antimycobacterial activity against Mycobacterium avium complex N016 infected C57BL/6J mouse assessed as spleen bacterial count at 200 mg/kg/day dosed through gavage route administered for 28 days post bacterial challenge measured 2 days after last dose. In short, it runs like this:
as §2

Test [6] has the same test system. Briefly: Antimycobacterial activity against Mycobacterium avium complex N016 after 14 days by broth microdilution method. The conditions noted are these: N016, 336 h. In short, it runs like this: as §1
Test [7] has the same test system. Briefly: Antimycobacterial activity against Mycobacterium avium complex after 14 days by broth microdilution method. The conditions noted are these: 336 h. In short, it runs like this:
as §1

For test [8], the system named is Mycobacterium avium. Briefly: Antimycobacterial activity against Mycobacterium avium JATA51-01 infected C57BL/6J mouse assessed as spleen bacterial count at 200 mg/kg/day dosed through gavage route administered for 28 days post bacterial challenge measured 2 days after last dose. In short, it runs like this:
as §3

Test [9] relates to Mycobacterium avium complex sp. Briefly: Antimycobacterial activity against Mycobacterium avium complex N016 infected C57BL/6J mouse assessed as lung bacterial count at 200 mg/kg/day dosed through gavage route administered for 28 days post bacterial challenge measured 2 days after last dose. In short, it runs like this:
as §2

Test [10] shares this test system. Briefly: Antimycobacterial activity against Mycobacterium avium complex N084 infected C57BL/6J mouse assessed as liver bacterial count at 200 mg/kg/day dosed through gavage route administered for 28 days post bacterial challenge measured 2 days after last dose. In short, it runs like this:
as §2

Test [11] shares this test system. Briefly: Antimycobacterial activity against Mycobacterium avium complex N018 infected C57BL/6J mouse assessed as spleen bacterial count at 200 mg/kg/day dosed through gavage route administered for 28 days post bacterial challenge measured 2 days after last dose. In short, it runs like this: as §2
Test [12] has the same test system. Briefly: Antimycobacterial activity against Mycobacterium avium complex N016 infected C57BL/6J mouse assessed as liver bacterial count at 200 mg/kg/day dosed through gavage route administered for 28 days post bacterial challenge measured 2 days after last dose. In short, it runs like this: as §2
The test system is the same in test [13]. Nature of the test: Antimycobacterial activity against Mycobacterium avium complex N018 infected C57BL/6J mouse assessed as lung bacterial count at 200 mg/kg/day dosed through gavage route administered for 28 days post bacterial challenge measured 2 days after last dose. The essentials: as §2
Test [14] has the same test system. Nature of the test: Antimycobacterial activity against Mycobacterium avium complex N018 infected C57BL/6J mouse assessed as liver bacterial count at 200 mg/kg/day dosed through gavage route administered for 28 days post bacterial challenge measured 2 days after last dose. The essentials: as §2
Test [15] concerns Mycobacterium intracellulare. Nature of the test: Antimycobacterial activity against Mycobacterium intracellular JATA52-01 infected C57BL/6J mouse assessed as lung bacterial count at 200 mg/kg/day dosed through gavage route administered for 28 days post bacterial challenge measured 2 days after last dose. The essentials:
as §2

Test [16] relates to Mycobacterium avium complex sp. Nature of the test: Antimycobacterial activity against Mycobacterium avium complex N084 infected C57BL/6J mouse assessed as spleen bacterial count at 200 mg/kg/day dosed through gavage route administered for 28 days post bacterial challenge measured 2 days after last dose. In short, it runs like this: as §2
Test [17] concerns Mycobacterium intracellulare. Briefly: Antimycobacterial activity against Mycobacterium intracellular JATA52-01 infected C57BL/6J mouse assessed as spleen bacterial count at 200 mg/kg/day dosed through gavage route administered for 28 days post bacterial challenge measured 2 days after last dose. In short, it runs like this: as §2
In test [18] the test system is Mycobacterium avium complex sp. Nature of the test: Antimycobacterial activity against Mycobacterium avium complex N084 infected C57BL/6J mouse assessed as lung bacterial count at 200 mg/kg/day dosed through gavage route administered for 28 days post bacterial challenge measured 2 days after last dose. The essentials: as §2
For test [19], the system named is Mycobacterium avium. Briefly: Antimycobacterial activity against Mycobacterium avium JATA51-01 after 14 days by broth microdilution method. The conditions noted are these: JATA51-01, 336 h. The essentials:
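Broth microdilution in 7H9 (10% OADC, 0.05% Tween 80, 0.2% glycerol); twofold drug dilutions, final 0.125–128 μg/ml; inoculum 1.0 × 10^5 CFU/well from 7-day 37°C subculture of 21-day 7H10 colonies; 14 days at 37°C; MIC = lowest concentration with complete growth inhibition; triplicate.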

The subject of test [20] is Mycobacterium avium complex sp. Briefly: Antimycobacterial activity against Mycobacterium avium complex N084 after 14 days by broth microdilution method. To be noted: N084, 336 h. The essentials:
as §1

The subject of test [21] is Mycobacterium avium. Briefly: Antimycobacterial activity against Mycobacterium avium JATA51-01 infected C57BL/6J mouse assessed as liver bacterial count at 200 mg/kg/day dosed through gavage route administered for 28 days post bacterial challenge measured 2 days after last dose. In short, it runs like this:
as §3

Test [22] relates to Mycobacterium avium complex sp. Briefly: Antimycobacterial activity against Mycobacterium avium complex N016 infected C57BL/6J mouse assessed as liver bacterial count at 100 mg/kg/day dosed through gavage route administered for 28 days post bacterial challenge measured 2 days after last dose. The essentials: as §2
Test [23] shares this test system. Nature of the test: Antimycobacterial activity against Mycobacterium avium complex N018 infected C57BL/6J mouse assessed as spleen bacterial count at 100 mg/kg/day dosed through gavage route administered for 28 days post bacterial challenge measured 2 days after last dose. In short, it runs like this:
as §2

The subject of test [24] is Mycobacterium avium. Briefly: Antimycobacterial activity against Mycobacterium avium JATA51-01 infected C57BL/6J mouse assessed as spleen bacterial count at 100 mg/kg/day dosed through gavage route administered for 28 days post bacterial challenge measured 2 days after last dose. In short, it runs like this: as §3
The test system of test [25] is Mycobacterium avium. Nature of the test: Antimycobacterial activity against Mycobacterium avium JATA51-01 infected C57BL/6J mouse assessed as liver bacterial count at 100 mg/kg/day dosed through gavage route administered for 28 days post bacterial challenge measured 2 days after last dose. The essentials:
as §3

The test system of test [26] is Mycobacterium avium complex sp. Briefly: Antimycobacterial activity against Mycobacterium avium complex N018 infected C57BL/6J mouse assessed as liver bacterial count at 100 mg/kg/day dosed through gavage route administered for 28 days post bacterial challenge measured 2 days after last dose. The essentials: as §2
Test [27] relates to Mycobacterium intracellulare. Nature of the test: Antimycobacterial activity against Mycobacterium intracellular JATA52-01 infected C57BL/6J mouse assessed as lung bacterial count at 100 mg/kg/day dosed through gavage route administered for 28 days post bacterial challenge measured 2 days after last dose. In short, it runs like this: as §2
Test [28] has as its system Mycobacterium avium complex sp. Nature of the test: Antimycobacterial activity against Mycobacterium avium complex N084 infected C57BL/6J mouse assessed as spleen bacterial count at 100 mg/kg/day dosed through gavage route administered for 28 days post bacterial challenge measured 2 days after last dose. In short, it runs like this:
as §2

Test [29] has as its system Mycobacterium intracellulare. Briefly: Antimycobacterial activity against Mycobacterium intracellular JATA52-01 infected C57BL/6J mouse assessed as spleen bacterial count at 100 mg/kg/day dosed through gavage route administered for 28 days post bacterial challenge measured 2 days after last dose. The essentials:
as §2

Test [30] has as its system Mycobacterium avium complex sp. Nature of the test: Antimycobacterial activity against Mycobacterium avium complex N016 infected C57BL/6J mouse assessed as spleen bacterial count at 100 mg/kg/day dosed through gavage route administered for 28 days post bacterial challenge measured 2 days after last dose. The essentials: as §2
Test [31] shares this test system. Nature of the test: Antimycobacterial activity against Mycobacterium avium complex N084 infected C57BL/6J mouse assessed as liver bacterial count at 100 mg/kg/day dosed through gavage route administered for 28 days post bacterial challenge measured 2 days after last dose. The essentials: as §2
Test [32] relates to Mycobacterium intracellulare. Briefly: Antimycobacterial activity against Mycobacterium intracellular JATA52-01 infected C57BL/6J mouse assessed as liver bacterial count at 100 mg/kg/day dosed through gavage route administered for 28 days post bacterial challenge measured 2 days after last dose. In short, it runs like this:
as §2

In test [33] the test system is Mycobacterium avium complex sp. Nature of the test: Antimycobacterial activity against Mycobacterium avium complex N084 infected C57BL/6J mouse assessed as lung bacterial count at 100 mg/kg/day dosed through gavage route administered for 28 days post bacterial challenge measured 2 days after last dose. In short, it runs like this: as §2
Test [34] relates to Mycobacterium avium. Nature of the test: Antimycobacterial activity against Mycobacterium avium JATA51-01 infected C57BL/6J mouse assessed as lung bacterial count at 100 mg/kg/day dosed through gavage route administered for 28 days post bacterial challenge measured 2 days after last dose. In short, it runs like this:
as §3

In test [35] the test system is Mycobacterium avium complex sp. Nature of the test: Antimycobacterial activity against Mycobacterium avium complex N018 infected C57BL/6J mouse assessed as lung bacterial count at 100 mg/kg/day dosed through gavage route administered for 28 days post bacterial challenge measured 2 days after last dose. In short, it runs like this:
as §2

For test [36] the test system is unchanged. Nature of the test: Antimycobacterial activity against Mycobacterium avium complex N016 infected C57BL/6J mouse assessed as lung bacterial count at 100 mg/kg/day dosed through gavage route administered for 28 days post bacterial challenge measured 2 days after last dose. In short, it runs like this: as §2

For `CC[C@H]1OC(=O)[C@H](C)[C@@H](O[C@H]2C[C@@](C)(OC)[C@@H](O)[C@H](C)O2)[C@H](C)[C@@H](O[C@@H]2O[C@H](C)C[C@H](N(C)C)[C@H]2O)[C@](C)(OC)C[C@@H](C)C(=O)[C@H](C)[C@@H](O)[C@]1(C)O` [CLARITHROMYCIN], the MIC came to 0.5 µg/mL (≈ 0.668 µM) in [1]; 0.5 µg/mL (≈ 0.668 µM) in test [2]; 2 µg/mL (≈ 2.67 µM) in test [6]; 2 µg/mL (≈ 2.67 µM) with Mycobacterium avium [19]; 0.5 µg/mL (≈ 0.668 µM) in test [20]. Further, the log10cfu is 3.2 in test [3]; 7.1 in the test with Mycobacterium avium [4]; 5.36 in test [5]; 7.1 in the test on Mycobacterium avium [8]; 3.94 in test [9]; 4.58 in test [10]. Besides, the log10cfu in test [11] came out at 4.06; in test [12] it was 5.91; in test [13] it was 2.18; in [14], 5.03; in test [15] it was 3.17; in test [16], 4.3. Besides, the log10cfu is recorded as 3.16 in test [17], 5.28 in test [18] and 8.12 in the test on Mycobacterium avium [21]. In test [7], this molecule displayed an MIC90 of 64 µg/mL (≈ 85.6 µM).
As to `COc1c(N2CCNC(C)C2)c(F)cc2c(=O)c(C(=O)O)cn(C3CC3)c12` (configuration not stated) [GATIFLOXACIN], the log10cfu in test [22] turned out to be 6.6; in test [23], 6.75; in the test with Mycobacterium avium [24], 9.18; with Mycobacterium avium [25] it was 9.91; in [26], 7.21; in [27], 5.32. Further, the log10cfu in test [28] was determined as 7.6; in test [29], 4.41; in test [30] it was 6.81; in test [31] it was 8; in [32] it was 5.15; in [33], 8.14. Besides, the log10cfu in the test with Mycobacterium avium [34] is 8.9; in [35], 5.96; in [36], 5.48. The MIC came to 1 µg/mL (≈ 2.66 µM) in test [1]; 1 µg/mL (≈ 2.66 µM) in test [2]; 0.5 µg/mL (≈ 1.33 µM) in test [6]; 2 µg/mL (≈ 5.33 µM) in the test on Mycobacterium avium [19]; 1 µg/mL (≈ 2.66 µM) in test [20]. The MIC90 in [7] is 4 µg/mL (≈ 10.7 µM).
